# Experimental data from ChEMBL document CHEMBL4145668, “Dipeptide Prodrugs of the Glutamate Modulator Riluzole” (ACS Med Chem Lett, 2018).
# Active and inactive are the calls of the source. No cut-off for these calls is given here.
# Key:
# [1] = Prodrug conversion in pH 7.4 buffer assessed as riluzole formation by measuring compound half life; format: physicochemical
# In short: (§1)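 Each prodrug was incubated in pH 7.4 buffer, fresh rat serum, simulated gastric fluid or simulated intestinal fluid. Prodrug disappearance was followed for up to 2-4 h to derive a half-life in hours.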
# [2] = Prodrug conversion in rat serum assessed as riluzole formation by measuring compound half life; format: ADME, cell-free; in short: as §1
# [3] = Prodrug conversion in simulated gastric fluid assessed as riluzole formation by measuring compound half life at 0.01 mg/ml by LC/MS analysis; format: ADME; conditions: simulated gi fluid; in short: as §1
# [4] = Prodrug conversion in simulated intestinal fluid assessed as riluzole formation by measuring compound half life at 0.01 mg/ml by LC/MS analysis; format: ADME; conditions: simulated gi fluid; in short: as §1
# [5] = Prodrug conversion in human liver microsomes assessed as riluzole formation by measuring half life; format: ADME, microsome
# In short: (§2)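 Prodrug stability was tested in human, mouse, rat and dog liver microsomes, and a half-life in minutes was reported.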
# [6] = Prodrug conversion in mouse liver microsomes assessed as riluzole formation by measuring half life; format: ADME, microsome; in short: as §2
# [7] = Prodrug conversion in rat liver microsomes assessed as riluzole formation by measuring half life; format: ADME, microsome; in short: as §2
# [8] = Prodrug conversion in dog liver microsomes assessed as riluzole formation by measuring half life; format: ADME, Canis lupus familiaris, microsome; in short: as §2
# [9] = Apparent permeability across apical to basolateral side in human Caco2 cells; format: ADME, cell-based; conditions: Caco-2
# In short: (§3)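 Bidirectional transport across Caco-2 monolayers was measured as Papp A-B and Papp B-A in nm/s. Efflux ratio was calculated as B-A over A-B.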
# [10] = Apparent permeability across basolateral to apical side in human Caco2 cells; format: ADME, cell-based; conditions: Caco-2; in short: as §3
# [11] = Efflux ratio of apparent permeability […] in human Caco2 cells; format: ADME, cell-based; conditions: Caco-2
# CYP1A2 = target: T1, CYP1A2 (Homo sapiens, UniProt P05177); experiment: Inhibition of CYP1A2 (unknown origin) at 10 uM relative to control; format: ADME
# T1 sequence (P05177 whole entry): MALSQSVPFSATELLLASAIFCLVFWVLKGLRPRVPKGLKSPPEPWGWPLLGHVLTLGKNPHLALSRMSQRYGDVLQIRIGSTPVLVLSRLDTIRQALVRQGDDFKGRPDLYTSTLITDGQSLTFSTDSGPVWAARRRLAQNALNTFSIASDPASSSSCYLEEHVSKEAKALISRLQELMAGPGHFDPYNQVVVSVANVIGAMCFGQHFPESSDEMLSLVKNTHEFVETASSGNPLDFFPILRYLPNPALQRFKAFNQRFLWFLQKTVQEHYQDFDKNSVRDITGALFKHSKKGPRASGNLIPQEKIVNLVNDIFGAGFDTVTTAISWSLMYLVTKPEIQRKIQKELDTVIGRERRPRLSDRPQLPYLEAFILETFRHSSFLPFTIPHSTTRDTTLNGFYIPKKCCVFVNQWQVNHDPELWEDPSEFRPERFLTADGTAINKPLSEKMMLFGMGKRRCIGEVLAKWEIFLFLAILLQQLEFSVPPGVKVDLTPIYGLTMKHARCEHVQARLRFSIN
# CYP2D6 = CYP2D6 (Homo sapiens, UniProt P10635); experiment: Inhibition of CYP2D6 (unknown origin) at 10 uM relative to control; format: ADME
# CYP2D6, sequence (P10635 whole entry): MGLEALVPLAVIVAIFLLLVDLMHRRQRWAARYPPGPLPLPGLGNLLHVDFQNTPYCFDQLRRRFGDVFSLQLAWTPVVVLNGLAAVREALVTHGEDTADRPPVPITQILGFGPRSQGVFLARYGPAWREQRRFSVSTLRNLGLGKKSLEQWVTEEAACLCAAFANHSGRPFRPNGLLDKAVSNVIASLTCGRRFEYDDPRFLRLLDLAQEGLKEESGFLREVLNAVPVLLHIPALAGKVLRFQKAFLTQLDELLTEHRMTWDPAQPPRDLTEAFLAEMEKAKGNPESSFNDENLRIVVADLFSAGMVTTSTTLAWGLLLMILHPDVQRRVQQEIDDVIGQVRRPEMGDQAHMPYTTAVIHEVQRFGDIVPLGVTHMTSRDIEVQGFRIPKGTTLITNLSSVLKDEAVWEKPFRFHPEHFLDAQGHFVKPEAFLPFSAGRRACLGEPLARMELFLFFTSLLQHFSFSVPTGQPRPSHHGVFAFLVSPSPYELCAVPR
# CYP3A4 [12] = target: T2, CYP3A4 (Homo sapiens, UniProt P08684); experiment: Inhibition of CYP3A4 (unknown origin) at 10 uM using testosterone as substrate relative to control; format: ADME; conditions: probe testosterone
# T2 sequence (P08684 whole entry): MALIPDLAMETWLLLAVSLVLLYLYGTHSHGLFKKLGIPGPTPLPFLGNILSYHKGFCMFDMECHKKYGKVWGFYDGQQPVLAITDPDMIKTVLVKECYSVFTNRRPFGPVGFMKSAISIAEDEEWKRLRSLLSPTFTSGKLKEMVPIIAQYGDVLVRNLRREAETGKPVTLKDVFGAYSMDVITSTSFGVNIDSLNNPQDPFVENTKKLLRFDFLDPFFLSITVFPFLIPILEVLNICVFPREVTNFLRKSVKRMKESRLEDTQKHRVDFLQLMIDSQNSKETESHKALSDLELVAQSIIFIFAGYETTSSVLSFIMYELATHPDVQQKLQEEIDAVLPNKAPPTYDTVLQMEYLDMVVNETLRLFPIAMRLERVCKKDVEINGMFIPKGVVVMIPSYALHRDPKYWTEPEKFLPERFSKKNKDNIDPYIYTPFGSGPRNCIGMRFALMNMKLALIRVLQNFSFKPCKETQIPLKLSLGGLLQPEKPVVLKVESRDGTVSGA
# CYP3A4 [13] = target: T2, CYP3A4; experiment: Inhibition of CYP3A4 (unknown origin) at 10 uM using midazolam as substrate relative to control; format: ADME; conditions: probe midazolam
# Rattus norvegicus [14] = experiment: Cmax in Sprague-Dawley rat assessed as riluzole level at 2.8 mg/kg, iv measured up to 8 hrs; format: ADME, organism-based; parameters: dose 2.8 mg/kg, route intravenous; conditions: in vivo
# Rattus norvegicus [15] = experiment: Tmax in Sprague-Dawley rat assessed as riluzole level at 2.8 mg/kg, iv measured up to 8 hrs; format: ADME, organism-based; conditions: in vivo
# Rattus norvegicus [16] = experiment: Half life in Sprague-Dawley rat assessed as riluzole level at 2.8 mg/kg, iv measured up to 8 hrs; format: ADME, organism-based; conditions: in vivo
# Rattus norvegicus [17] = experiment: AUClast in Sprague-Dawley rat assessed as riluzole level at 2.8 mg/kg, iv measured up to 8 hrs; format: ADME, organism-based; parameters: time < 8 hr, dose 2.8 mg/kg, route intravenous; conditions: in vivo
# [18] = Cmax in Sprague-Dawley rat at 2.8 mg/kg, iv; format: ADME, organism-based; parameters: dose 2.8 mg/kg, route intravenous; conditions: in vivo
# [19] = Tmax in Sprague-Dawley rat at 2.8 mg/kg, iv; format: ADME, organism-based; conditions: in vivo
# Rattus norvegicus [20] = experiment: Cmax in Sprague-Dawley rat assessed as riluzole level at 14.6 mg/kg, po measured up to 8 hrs; format: ADME, organism-based; parameters: dose 14.6 mg/kg, route oral; conditions: in vivo
# In short: (§4)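 Male Sprague-Dawley rats received a single oral dose. Plasma prodrug and riluzole levels were monitored up to eight hours after dosing.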
# Rattus norvegicus [21] = experiment: Tmax in Sprague-Dawley rat assessed as riluzole level at 14.6 mg/kg, po measured up to 8 hrs; format: ADME, organism-based; conditions: in vivo; in short: as §4
# Rattus norvegicus [22] = experiment: Oral bioavailability in Sprague-Dawley rat at 14.6 mg/kg; format: ADME, organism-based; conditions: in vivo; in short: as §4
# Rattus norvegicus [23] = experiment: AUClast in Sprague-Dawley rat assessed as riluzole level at 14.6 mg/kg, po measured up to 8 hrs; format: ADME, organism-based; parameters: time < 8 hr, dose 14.6 mg/kg, route oral; conditions: in vivo; in short: as §4
# Homo sapiens [24] = experiment: Antitumor activity against human C8161 cells xenografted in mouse assessed as tumor growth inhibition at 4.9 to 14.8 mg/kg, po administered once daily via gavage for 21 days measured at 7 days interval during compound dosing; format: functional, organism-based
# In short: (§5)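 Nude mice were inoculated in the flank with 10^6 human C8161 melanoma cells. When tumors reached 40 mm3, the mice were randomized into groups of similar tumor volume. Vehicle was DMSO. Dosing was daily by oral gavage for 21 days, and tumor growth was followed.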
# [25] = Prodrug conversion in mouse plasma xenografted with human C8161 cells assessed as riluzole formation at 4.9 to 14.8 mg/kg, po administered via gavage measured 2 hrs post dose; format: ADME, organism-based; conditions: in vivo
# In short: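 In C8161 xenograft-bearing nude mice given daily oral gavage doses, plasma was sampled from selected animals 2 hours post dosing to check riluzole exposure.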
# Homo sapiens [26] = experiment: Antitumor activity against human C8161 cells xenografted in mouse assessed as tumor growth inhibition at 7.5 mg/kg, po administered once daily via gavage for 21 days measured at 7 days interval during compound dosing; format: functional, organism-based; in short: as §5
structure (smiles),measurement,setting,value
CN(CC(=O)Nc1nc2ccc(OC(F)(F)F)cc2s1)C(=O)CNC(C)(C)C,t1/2,[1],> 24 h
same,t1/2,[2],> 2 h
same,t1/2,[3],> 4 h
same,t1/2,[4],> 4 h
same,t1/2,[5],> 1 h
same,t1/2,[6],> 1 h
same,t1/2,[7],> 1 h
same,t1/2,[8],> 1 h
same,Papp A→B,[9],1.38 ×10⁻⁶ cm/s
same,Papp B→A,[10],2.41 ×10⁻⁶ cm/s
same,efflux ratio,[11],1.7
same,inhibition at 10 µM,CYP1A2,< 10%
same,inhibition at 10 µM,CYP2D6,< 10%
same,inhibition at 10 µM,CYP3A4 [12],< 10%
same,inhibition at 10 µM,CYP3A4 [13],< 10%
same,Cmax,Rattus norvegicus [14],187 ng/mL
same,Tmax,Rattus norvegicus [15],0.78 h
same,t1/2,Rattus norvegicus [16],7.83 h
same,AUClast,Rattus norvegicus [17],1137 ng·h/mL
same,Cmax,[18],1730 ng/mL
same,Tmax,[19],0 h
same,Cmax,Rattus norvegicus [20],1587 ng/mL
same,Tmax,Rattus norvegicus [21],8 h
same,F,Rattus norvegicus [22],70%
same,AUClast,Rattus norvegicus [23],20518 ng·h/mL
same,TGI,Homo sapiens [24],Active
same,Drug metabolism,[25],Metabolite_Detected
NCC(=O)N1CCC[C@@H]1C(=O)Nc1nc2ccc(OC(F)(F)F)cc2s1,t1/2,[1],0.2 h
same,t1/2,[2],0.25 h
same,t1/2,[3],2.5 h
same,t1/2,[4],< 1 h
CCNCC(=O)N(C)CC(=O)Nc1nc2ccc(OC(F)(F)F)cc2s1,t1/2,[1],< 0.25 h
same,t1/2,[2],< 0.25 h
same,t1/2,[3],> 4 h
same,t1/2,[4],< 1 h
CC(C)NCC(=O)N(C)CC(=O)Nc1nc2ccc(OC(F)(F)F)cc2s1,t1/2,[1],> 24 h
same,t1/2,[2],> 2 h
same,t1/2,[3],> 4 h
same,t1/2,[4],> 4 h
Nc1nc2ccc(OC(F)(F)F)cc2s1,TGI,Homo sapiens [26],Active
CC(C)(NC(=O)CN)C(=O)Nc1nc2ccc(OC(F)(F)F)cc2s1,t1/2,[2],2 h
same,t1/2,[3],> 4 h
same,t1/2,[4],< 1 h
CC(C)(C)NCC(=O)N1CCC[C@@H]1C(=O)Nc1nc2ccc(OC(F)(F)F)cc2s1,t1/2,[1],> 24 h
same,t1/2,[2],> 2 h
CNCC(=O)N(C)CC(=O)Nc1nc2ccc(OC(F)(F)F)cc2s1,t1/2,[1],< 0.1 h
same,t1/2,[2],< 0.1 h
same,t1/2,[3],> 4 h
same,t1/2,[4],< 1 h
CC(C)(C)NCC(=O)NC(C)(C)C(=O)Nc1nc2ccc(OC(F)(F)F)cc2s1,t1/2,[1],> 2 h
same,t1/2,[2],> 2 h
same,t1/2,[3],> 4 h
same,t1/2,[4],> 4 h
CN(CC(=O)Nc1nc2ccc(OC(F)(F)F)cc2s1)C(=O)CN,t1/2,[1],< 0.1 h
same,t1/2,[2],< 0.1 h
